Assay results from different studies.
Compare with care: the assays were run in different laboratories.
Target: cAMP-dependent protein kinase catalytic subunit PRKX (PRKX, Homo sapiens, UniProt P51817)
One construct used (P51817 1-358): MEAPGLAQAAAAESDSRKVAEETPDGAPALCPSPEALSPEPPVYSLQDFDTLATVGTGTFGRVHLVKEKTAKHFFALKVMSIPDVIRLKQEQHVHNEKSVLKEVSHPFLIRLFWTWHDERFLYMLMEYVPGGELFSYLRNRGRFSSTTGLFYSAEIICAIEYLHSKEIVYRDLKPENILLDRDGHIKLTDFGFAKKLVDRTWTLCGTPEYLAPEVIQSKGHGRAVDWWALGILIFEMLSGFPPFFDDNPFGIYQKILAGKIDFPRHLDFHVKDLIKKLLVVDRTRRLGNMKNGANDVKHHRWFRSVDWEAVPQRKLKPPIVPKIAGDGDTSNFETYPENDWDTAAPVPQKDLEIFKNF

| SMILES | read-out | action | technique | tested at | endpoint | result |
| --- | --- | --- | --- | --- | --- | --- |
| CS(=O)(=O)N1CCCC(NC(=O)[C@H](CCC2CCCCC2)NC(=O)c2ccc(CNc3ncnc4c3nnn4-c3ccccc3)cc2)C1 (some centres unmarked) | cell-free assay |  | competition with immobilised ligand | 0.1 µM | remaining binding | 100% |
| CCCOc1ccc(OC)c(F)c1C(=O)c1ccc(C(=O)N[C@@H]2CNC[C@H]2NC(=O)c2ccc3[nH]ncc3c2)cc1 | enzyme activity | inhibitor |  | 50 nM | remaining activity | 16% |
| C[C@@H](c1cccc(C#N)c1)n1cc(Cl)cc(C(N)=O)c1=N | cell-free assay |  | competition with immobilised ligand | 1 µM | remaining binding | 100% |
| CC(C)(C)c1nc(-c2cccc(NS(=O)(=O)c3c(F)cccc3F)c2F)c(-c2ccnc(N)n2)s1 | enzyme activity | inhibitor | radiometric | 1 µM | remaining activity | 77% |
| CC/C(=N\NC(=O)NCc1cccc(O)c1)c1ccc(O)c(C)c1O | enzyme activity | inhibitor |  | 0.1 µM | inhibition | 81.9% |
| Nc1ncnc2occ(-c3ccc(NC(=O)Nc4cc(C(F)(F)F)ccc4F)cc3)c12 | cell-free assay | inhibitor |  | 20 µM | remaining signal | 74% |
| N#CCCc1ccc2c(c1)-c1[nH]c3ccc([N+](=O)[O-])cc3c1CC(=O)N2 | cell-free assay |  |  | 0.5 µM | remaining signal | 78.4% |
| CCCS(=O)(=O)Nc1ccc(F)c(C(=O)c2c[nH]c3ncc(-c4ccc(Cl)cc4)cc23)c1F | enzyme activity | inhibitor |  | 1 µM | inhibition | < 10% |
| CC1=C(C#N)C(c2ccc3c(c2)c(NC(=O)c2ccccc2C)nn3C)C(C#N)=C(C)N1 | cell-free assay |  | competition with immobilised ligand | 1 µM | remaining binding | 76% |
| CCN(CC)CCNC(=O)c1c(C)[nH]c(/C=C2\C(=O)Nc3ccc(F)cc32)c1C | enzyme activity | inhibitor |  | 0.3 µM | inhibition | 1% |
| Cc1ccc(C(=O)Nc2ccc(CN3CCN(C)CC3)c(C(F)(F)F)c2)cc1C#Cc1cnc2cccnn12 | enzyme activity |  |  | 23.5 nM | remaining activity | 77% |
| CNC(=O)c1cc(Oc2ccc(NC(=O)Nc3ccc(Cl)c(C(F)(F)F)c3)cc2)ccn1 | enzyme activity | inhibitor |  | 10 µM | inhibition | 48% |
| Cn1cnc(Br)c1C1=CN(c2ncnc3[nH]cnc23)CCS1 | enzyme activity | inhibitor | radiometric | 2 µM | inhibition | 92.8% |
| Cc1sc(C(=O)NC2COC2)cc1-n1cc(NC(=O)Nc2c(F)cccc2Cl)cn1 | enzyme activity | inhibitor |  | 10 µM | remaining activity | 87.5% |
| N#Cc1ccc(Nc2ccc3[nH]c(=O)[nH]c3c2)c(Cl)c1 | cell-free assay |  | competition with immobilised ligand | 1 µM | remaining binding | 100% |
| CN1CC(Oc2cnc(C#N)cc2-c2ccn3nc(NC(=O)C4CC4)cc3c2)C1 | enzyme activity | inhibitor |  | 1 µM | inhibition | 5% |
| O=C1NC(=O)c2cc(Nc3ccc(F)cc3)c(Nc3ccc(F)cc3)cc21 | cell-free assay |  |  | 0.5 µM | remaining signal | 103% |
| CN(C(=O)c1ccccc1)c1cc(N(C)c2ccc3c(c2)CCc2ccc(C(=O)NCCN4CCOCC4)cc2C3=O)ccc1F | cell-free assay |  | competition with immobilised ligand | 1 µM | remaining binding | 93% |
| CC(C)(O)[C@H]1CC[C@H](Nc2ccc3ncc(-c4cccc(C(F)(F)F)c4)n3n2)CC1 | enzyme activity | inhibitor |  | 1 µM | remaining activity | 103% |
| Cc1ccc(Nc2nccc(N(C)c3ccc4c(C)n(C)nc4c3)n2)cc1S(N)(=O)=O | enzyme activity | inhibitor |  | 0.3 µM | inhibition | 61% |
| CNCc1ccccc1-c1csc([C@@H](C)Nc2nc(C)nc3cc(OC)c(OC)cc23)c1 | cell-free assay |  | competition with immobilised ligand | 1 µM | remaining binding | 67% |
| Cc1cnc(NC2CCOCC2)nc1-n1cnc(C(=O)NC(CN)c2cc(F)cc(Cl)c2)c1 (centres unmarked) | enzyme activity | inhibitor | radiometric | 1 µM | remaining activity | 24% |
| CCS(=O)(=O)c1cc2cc(C[C@@](O)(CC(C)(C)c3ccc(F)cc3C(N)=O)C(F)(F)F)[nH]c2cn1 | cell-free assay |  | competition with immobilised ligand | 1 µM | remaining binding | 77% |
| CN(C)c1nccc(-c2cnc3ncccn23)n1 | binding |  |  | 1 µM | remaining binding | 94% |
| CO[C@@H](C)c1c(Nc2ccc([C@H](N(C)C(=O)C3CCS(=O)(=O)CC3)C(F)(F)F)cc2)cnc2cc(Cl)nn12 | cell-free assay |  | competition with immobilised ligand | 1 µM | remaining binding | 88% |
| COc1cc2ncnc(Nc3ccc(Oc4ccccc4)cc3C)c2cc1OC | enzyme activity | inhibitor |  | 1 µM | inhibition | 6% |
